M4 antag = blocks acetylcholine activation of human M4 receptor | P08173 | CHO-hM4 cells, ACh EC80, Fluo-8 calcium fluorescence | inhibition, % at 3 µM | 360,000 compounds, 0.73% hits | AID 624125;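 active means inhibition above its plate's cutoff, the mean inhibition of sample wells plus 3 SD, cut at about 27% in these data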
M5 ag = agonists of human muscarinic M5 receptor (CHRM5) | 360,000 compounds, 0.19% hits | activation, % at 3 µM | CHO-K1 hM5 cells, Fluo-8 calcium fluorescence; 0% DMSO wells, 100% maximal acetylcholine response;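 active means activation above the run's mean over test compounds plus 3 SD, cut at about 23% in these data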;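 further: signal is peak over basal fluorescence ratio across the kinetic read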
Target sequence (P08912 whole entry, looked up): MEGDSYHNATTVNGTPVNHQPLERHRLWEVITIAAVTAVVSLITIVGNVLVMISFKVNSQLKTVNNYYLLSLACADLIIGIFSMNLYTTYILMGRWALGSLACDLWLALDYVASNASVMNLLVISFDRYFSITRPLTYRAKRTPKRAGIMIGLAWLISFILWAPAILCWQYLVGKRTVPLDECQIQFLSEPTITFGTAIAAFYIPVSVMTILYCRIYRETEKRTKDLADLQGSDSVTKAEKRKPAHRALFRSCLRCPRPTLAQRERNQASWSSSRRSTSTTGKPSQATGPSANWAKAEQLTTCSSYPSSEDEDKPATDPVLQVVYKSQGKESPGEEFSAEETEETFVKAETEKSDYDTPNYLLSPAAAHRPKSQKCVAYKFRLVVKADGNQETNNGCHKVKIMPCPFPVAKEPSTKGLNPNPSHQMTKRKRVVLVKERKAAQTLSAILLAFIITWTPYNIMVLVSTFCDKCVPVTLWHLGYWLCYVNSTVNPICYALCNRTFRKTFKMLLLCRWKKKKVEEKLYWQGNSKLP
M4 ag = CHRM4 agonism in calcium assay | activation, % at 3 µM | CHO-K1 hM4/Gqi5, Fluo-8 calcium fluorescence; vehicle 0%, full acetylcholine response 100% | P08173 | 360,000 compounds, 0.14% hits | AID 624127;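 active means activation above the run mean over all test wells plus 3 SD, cut at about 32% in these data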;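 further: peak over basal fluorescence ratio per well then scaled between controls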
CHRM4 PAM = CHRM4 positive allosteric modulation. P08173. CHO-K1 hM4/Gqi5, Fluo-8 calcium fluorescence, ACh EC20; 0% = ACh EC20, 100% = maximal ACh. activation, % at 3 µM. 360,000 compounds, 0.4% hits. AID 624126;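 active means activation above its plate's cutoff, the mean activation of sample wells plus 3 SD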
M5 antag = blocks acetylcholine activation of human M5 receptor | P08912 | AID 624040 | CHO-hM5 cells, Fluo-8 calcium fluorescence, ACh EC80 | 360,000 compounds, 0.59% hits | inhibition, % at 3 µM;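 active means inhibition above a per-plate cutoff, the mean of that plate's test compounds plus 3 SD, cut at about 27% in these data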
M5 PAM = positive allosteric modulators of human muscarinic M5 receptor; AID 624038; CHO-K1 hM5, Fluo-8 calcium, ACh EC20 PAM; 0% = ACh EC20, 100% = ACh EC100; 360,000 compounds, 0.3% hits; activation, % at 3 µM; P08912;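 active means activation above the run cutoff, the mean activation of all test compounds plus 3 SD, cut at about 18% in these data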
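Probe or stimulus: acetylcholine, EC20 level; Assay system: human M5 receptor in CHO-K1 cells; Schedule: compound preincubation 140 s before EC20 acetylcholine addition; Technique: intracellular calcium via Fluo-8 fluorescence; Dosing: single-point, 3 µM nominal; Read-out basis: percent activation from peak-over-basal fluorescence ratio, scaled EC20-to-EC100 acetylcholine; Repeats: one well per compound, no replicates.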
A number is an active result; i = inactive; ! = not active in a repeat. Most compounds without a hit are left out; they make up all but 1.8% or so of the library.

SMILES	M4 antag	M5 ag	M4 ag	CHRM4 PAM	M5 antag	M5 PAM
COc1ccc(OC)c(-c2cc(C(=O)N3CCN(c4ncccn4)CC3)c3ccccc3n2)c1	i	i	i	i	31.1	i
Cc1cc(NC2CCCCC2)nc(NCc2ccccc2)n1	i	i	i	i	30.1	i
Cc1ccc(S(=O)(=O)NNC(=O)c2cc(C)cs2)cc1	i	i	i	i	i	i
CCC(C)[C@H]1CN=C(N)N1CCc1cc(C(F)(F)F)cc(C(F)(F)F)c1 (stereo not given in full)	i	i	i	i	29	i
Cc1cc(SCC(=O)NCC2CCCO2)nc2ccccc12 (stereo not given)	i	23	i	i	i	i
O=C(NCC(c1ccco1)N1CCN(c2ccccc2F)CC1)c1ccc2c(c1)OCO2 (stereo not given)	i	i	i	i	i	i
CCCc1cc(=O)[nH]c(SCC(=O)NC2(C#N)CCCCC2)n1	i	i	i	23	i	i
CCN(CC)CC#CC(O)(c1ccccc1)c1ccccc1	88	i	i	i	98	i
COC(=O)c1cc(Cl)nc2ccccc12	i	i	i	i	i	21
COc1ccc(CNC(=O)CN2CCN(c3ccccc3)CC2)cc1	i	i	i	i	i	i
COc1ccc(-c2nc(CS(=O)(=O)CC(=O)NC3CCC(C)CC3)c(C)o2)cc1 (stereo not given)	i	i	i	i	i	i
COc1ccc(Br)cc1/C(C)=N/NC1=NCCN1	i	46.7	i	i	29.6	i
O=C(Nc1ccc2c(c1)OCCO2)C(c1ccnc2ccccc12)N1CCN(c2ccc(C(F)(F)F)cn2)CC1 (stereo not given)	i	i	i	i	i	i
CN(C)CCC#CC(O)(c1ccccc1)c1ccccc1	32	i	i	i	38	i
CSCCC(NS(=O)(=O)c1ccc(C)cc1)C(=O)N1CCCCCCC1 (stereo not given)	i	i	i	i	i	i
CC(C)[C@@H]1Cc2[nH]n(C)c(=O)c2[C@H](c2ccc(F)cc2)O1	i	i	i	i	i	i
CNc1ccc(C2(O)C(=O)c3ccccc3C2=O)cc1	i	i	i	i	i	i
O=C(O)C1C2CCC(O2)C1C(=O)Nc1ccc(F)cc1 (stereo not given)	i	i	i	i	35	i
CCOc1cc(C(=O)N=c2sccn2C)ccc1OC(F)F	i	i	i	i	i	i
O=C1Nc2ccccc2-n2nnnc2C1N1CCN(c2ccc(F)cc2)CC1 (stereo not given)	i	i	i	i	i	i
COc1cc2c3c(c1)C(C)=CC(C)(C)N3C(=O)C2=O	i	36	i	i	i	i
Cc1ccc(CNC(=O)c2cc(S(=O)(=O)N3CCCCC3)ccc2N2CCOCC2)cc1	i	i	i	i	i	i
CC(C)CCN1C(=O)c2cccc3c(N)ccc(c23)C1=O	47	313	97	i	70	i
CCC(=O)Nc1ccc(NC(=O)CSc2nnc(-c3ccco3)n2CC)cc1	i	i	i	i	i	i
COc1cc(/C=C2\SC(=S)N(CCC(=O)Nc3ccccc3)C2=O)cc(OC)c1OC	i	i	i	i	i	i
SMILES	M4 antag	M5 ag	M4 ag	CHRM4 PAM	M5 antag	M5 PAM
O=C1c2ccccc2C(=O)c2cc(N3CCCCC3)ccc21	i	72	i	i	34	i
Nn1c(SCc2cccc(F)c2)nnc1-c1cccnc1	i	i	i	i	i	i
O=C(NN=C1CCCC1)c1n[nH]c2c1CCC2	i	i	i	26.6	i	i
COc1ccccc1CCNC(=O)CCn1c(=O)oc2ccccc21	i	i	i	i	i	i
O=C(O)CC(c1ccccc1)N1C(=O)c2ccccc2C1=O (stereo not given)	i	i	i	i	i	i
COc1cc2cc(C(c3nnnn3C3CCCC3)N3CCCCC3)c(=O)[nH]c2cc1OC (stereo not given)	i	i	i	i	33.7	i
CCOC1CCCc2oc(-c3ccc(OC)cc3)c(C#CCCO)c21 (stereo not given)	i	i	i	i	i	i
N#CCCN(Cc1ccccc1)C(=S)Nc1ccccc1	i	i	i	21	i	i
COc1ccc(OC)c(NP2(=O)OCC(C)([N+](=O)[O-])CO2)c1 (stereo not given)	i	i	i	i	i	i
Cc1nc2ccccc2n1CC(O)COc1ccccc1Cl (stereo not given)	30	i	i	i	i	i
NC(=Nc1c([N+](=O)[O-])cnc2ccccc12)N1CCOCC1	i	i	i	i	i	i
O=C(c1cc(F)c(F)c(F)c1F)N1CCN(C(=O)C2CCCO2)CC1 (stereo not given)	i	i	i	i	i	i
CC(C)(C#CCN1CCCCC1)OCCOC(c1ccccc1)c1ccccc1	97	i	i	i	30	i
Cc1cc2n(n1)C(c1ccc(O)cc1)Nc1ccccc1-2 (stereo not given)	i	i	i	30	i	i
Cc1onc(-c2c(Cl)cccc2Cl)c1C(=O)N1CCc2ccccc2C1	32	i	i	i	i	i
CCCCCCCCCCCCCCCC[N+](C)(C)Cc1ccc(F)cc1	36.3	i	i	i	i	i
Cc1ccc(CNC(=O)c2cc(C)nn2-c2ccccc2)cc1	i	i	i	i	i	i
C[C@H](CO)N1C[C@H](C)[C@@H](CN(C)C(=O)Nc2ccc3c(c2)OCO3)Oc2c(NC(=O)Nc3ccc(C(F)(F)F)cc3)cccc2C1=O	30	i	i	i	i	i
COc1cc(/C=C2\SC(=S)N(NC(=O)c3ccccc3O)C2=O)ccc1O	i	i	33	i	i	i
Oc1ccccc1/C=N/Nc1nc2ccccc2o1	i	i	i	i	i	i
CC1=C(C)CS(=O)N(S(=O)(=O)c2ccccc2)C1 (stereo not given)	i	i	i	i	i	i
Cc1ccc2nc(-c3ccc(N)cc3)sc2c1	i	i	i	13.3	i	i
